A selection: hits, their analogues and other compounds. The true share with any hit is near 2.3%.
CSN inh = inhibitors of human CSN-mediated cullin deneddylation; inhibition, % at 12.5 µM; Q92905; 0.38% of 360,000 active; Purified CSN, SCF-Nedd8-OG deneddylation, fluorescence polarization;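 active means pattern-corrected inhibition above about 35%, with an unprinted fluorescence ratio check between 0.5 and 1.5, limit read from the data, passing the limit was not always enough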
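Material: human Csn5 produced in HEK293T cells; Input: enzyme 0.24 nM; Reagent: SCFSkp2-Nedd8OG substrate at 10 nM final; Dosing: 12.5 µM compound; Incubation: 90 min reaction at room temperature; Detection: fluorescence polarization of the substrate; Evaluation: % inhibition of substrate cleavage by Csn5; Control set: substrate-only high control, full reaction low control.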
SKN-1 inh = inhibitors of C. elegans SKN-1; C. elegans VP596 Pgst-4::GFP/RFP ratio, acrylamide-induced, 24 h; inhibition, % at 21.8 µM; 0.49% of 360,000 active; AID 624304;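 active means interference check ratio from 0.5 to 1.5 plus GFP to RFP signal ratio inhibition reaching or exceeding a fixed threshold, cut at about 30% in these data, passing the limit was not always enough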
DNMT1 block = DNMT1 (human) enzyme inhibition. DNMT1 molecular beacon, Hinp1I cleavage, fluorescence. P26358. inhibition (reported as % activation of signal), % at 10 µM. 0.83% of 360,000 active; in the data active means inhibition above about 50%
SUMO1-SIM PPI = modulators of human SUMO1-mediated protein-protein interactions. P63165. SUMO1 binding to a labelled peptide, TR-FRET, 1 h. inhibition, % at 20 µM. 0.33% of 360,000 active; in the data active means inhibition above about 37%
Target sequence (P63165 whole entry, looked up): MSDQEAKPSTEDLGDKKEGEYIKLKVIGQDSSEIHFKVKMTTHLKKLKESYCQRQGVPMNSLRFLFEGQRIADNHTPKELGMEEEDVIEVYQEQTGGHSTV
MT1-MMP act inh = inhibitors of human MT1-MMP activation | HT1080 RFP-PRO-GFP cells, GFP/RFP ratio fluorescence, overnight; percent of plate control window, DMSO zero | 0.061% of 360,000 active | P50281 | GFP/RFP ratio change, % at 20 µM;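 active means GFP/RFP ratio change of at least 30% with cell ATP level not reduced by more than half and red fluorescence within 50% of control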
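Test system: HT1080 cells expressing an RFP-PRO-GFP fluorescent reporter construct / Compound dosing: single-point 20 µM compound, 1% DMSO / Schedule: cells overnight before dosing, compound overnight, 37 °C, 5% CO2 / Evaluation: GFP/RFP fluorescence ratio / Control set: DMSO and RFP-L50D-GFP cell wells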
Rpn11 inh = Rpn11 (human) deubiquitinase inhibition. AID 588493. human 26S proteasome, Ub4-pepOG fluorescence polarization; 20S core pre-blocked with epoxomicin. O00487. inhibition, % at 20 µM. 0.59% of 360,000 active;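 active means inhibition at 20 µM, scaled to each plate's controls, above about 33%, limit read from the data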
Target sequence (O00487 whole entry, looked up): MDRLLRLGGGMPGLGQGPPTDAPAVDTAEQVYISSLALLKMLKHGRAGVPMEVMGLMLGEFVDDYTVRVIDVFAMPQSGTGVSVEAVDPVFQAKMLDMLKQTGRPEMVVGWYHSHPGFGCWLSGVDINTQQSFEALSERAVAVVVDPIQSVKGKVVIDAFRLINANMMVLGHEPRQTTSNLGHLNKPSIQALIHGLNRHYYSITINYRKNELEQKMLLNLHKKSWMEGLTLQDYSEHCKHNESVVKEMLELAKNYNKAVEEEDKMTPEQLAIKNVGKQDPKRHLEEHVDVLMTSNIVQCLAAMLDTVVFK
DNMT1 confirm = DNMT1 inhibition confirmation, single concentration | shares compounds with DNMT1 block | DNMT1 molecular beacon HinP1I cleavage, fluorescence | inhibition, % at 10 µM | 8% of 2,300 active;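 active means average inhibition of at least 30% in the single-concentration confirmation test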
Beacon interf = counter-screen for DNMT1 inhibitors: spectral interference | shares compounds with DNMT1 block | DNMT1 molecular beacon spectral interference counterscreen, fluorescence 485/520 | activation (fluorescence interference), % at 10 µM | 1% of 2,300 active | AID 602387;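 active means activation of at least 30% at 10 µM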;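 further: DNMT1 catalytic domain with a HinP1I cleavage step and a FAM/dabcyl DNA beacon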
Large screens that a line does not name were inactive (follow-up assays come after a bar, where shown).

COC(=O)c1ccc(CSc2nc3scc(-c4cccs4)c3c(=O)[nH]2)o1	DNMT1 block 80 | DNMT1 confirm inactive | Beacon interf inactive
CCCCNC(=O)C1C(c2ccc(C(F)(F)F)cc2)=Nc2ccccc2N1C(=O)C1CCN(C(C)=O)CC1 (stereo unspecified)	none (no result: DNMT1 block, Rpn11 inh)
COc1cccc(NC(=O)CCC2CCN(C(=O)C(OC)c3ccccc3)CC2)c1 (stereo unspecified)	none
Cc1ccc(CNC(=S)NC2CCCCC2)cc1	none
Cc1cc2cc(CNC(=S)NC3CCCCC3)ccc2n1C	DNMT1 block 63 | DNMT1 confirm inactive | Beacon interf inactive
CSc1nnc(-c2ccco2)c(-c2ccco2)n1	DNMT1 block 95 | DNMT1 confirm inactive | Beacon interf inactive
COc1cccc(-c2cc(=O)c3cc(NC(=O)c4ccccc4)ccc3[nH]2)c1	none
CCC1(C)COC(C)(CC(=O)NNC(=O)Nc2ccccc2)OC1 (stereo unspecified)	DNMT1 block 81 | DNMT1 confirm inactive | Beacon interf inactive
Cc1cccc(C)c1OCc1cn(CC(=O)c2ccc(O)cc2)nn1	DNMT1 block 58 | DNMT1 confirm inactive | Beacon interf inactive
O=C(Cn1cc(COc2ccc(Br)cc2[N+](=O)[O-])nn1)c1ccc(O)cc1	DNMT1 block 51 | DNMT1 confirm inactive | Beacon interf inactive
N=C1C(c2nc(-c3ccc(Br)cc3)cs2)=C(O)CN1NC(=O)c1ccc([N+](=O)[O-])cc1	DNMT1 block 56 | DNMT1 confirm inactive | Beacon interf inactive
C=CCN(C(=O)c1csnn1)C(C(=O)NCc1ccc(F)cc1)c1ccccc1F (stereo unspecified)	DNMT1 block 54.1 | DNMT1 confirm inactive | Beacon interf inactive
Cc1ccc(OCc2nc3ccccc3n2C(C)C(=O)Nc2c(C)cccc2C)cc1 (stereo unspecified)	none (no result: DNMT1 block, Rpn11 inh)
O=C1NC(=S)N/C1=C/c1cccn1-c1ccc([N+](=O)[O-])cc1	DNMT1 block 55 | DNMT1 confirm inactive | Beacon interf inactive
COC(=O)c1ccc(CSc2nc3c(cnn3-c3ccc(C)c(C)c3)c(=O)[nH]2)o1	none
CCCCNC(=O)C1(C)CCCCN1CC(=O)c1ccc(OC)cc1 (stereo unspecified)	none (no result: MT1-MMP act inh)
COc1cccc(S(=O)(=O)N2C[C@H](O)COC[C@H]3O[C@@H](CC(=O)N4CCN(C)CC4)CC[C@@H]32)c1	none (no result: DNMT1 block, Rpn11 inh)
CCOc1cccc(C=NNc2ccc(S(=O)(=O)Nc3ccccc3C(=O)O)cc2[N+](=O)[O-])c1O	none
C=CCn1c(SCC(=O)N2CCOCC2)nc2scc(-c3ccco3)c2c1=O	DNMT1 block 77 | DNMT1 confirm inactive | Beacon interf inactive
O=C(Nc1ccc(Cc2ccc(NC(=O)Nc3cccnc3)cc2)cc1)Nc1cccnc1	DNMT1 block 51 | DNMT1 confirm inactive | Beacon interf inactive
CC(=O)c1ccc(-n2nnnc2SCC(=O)NC2CCCCC2)cc1	DNMT1 block 68 | DNMT1 confirm inactive | Beacon interf inactive
CCSc1nnc(NC(=O)C2Cc3ccccc3CN2C(=O)c2ccco2)s1 (stereo unspecified)	DNMT1 block 52.9 | DNMT1 confirm inactive | Beacon interf inactive
Cc1[nH][nH]c(=O)c1C(c1ccc(-c2ccccc2C(=O)O)o1)c1c(C)[nH][nH]c1=O	DNMT1 block 75 | DNMT1 confirm inactive | Beacon interf inactive
CN1/C(=C\C(=O)c2cccc([N+](=O)[O-])c2)Sc2ccccc21	DNMT1 block 52 | DNMT1 confirm inactive | Beacon interf inactive
O=C(NCCCn1ccnc1)c1cccc(Br)c1	none
C=CCn1c(SCC(=O)N2CCCC2)nc2scc(-c3cccs3)c2c1=O	none
C/C=C/c1cccc(-c2nc(C(=O)NC3CCCC3)cc3c2[C@@H](CCO)N(S(=O)C(C)(C)C)C3)c1 (stereo partly specified)	none
CC(C)(C)OC(=O)CNC(=O)c1[nH]cnc1C(=O)Nc1ccc(CNC(=O)OC(C)(C)C)cc1	none
c1ccc(-c2nccc(-c3ccc(-n4cnc5ccccc54)cc3)n2)cc1	CSN inh 73.2, DNMT1 block 82.0 | DNMT1 confirm inactive | Beacon interf inactive
Cc1ccsc1CNC(=O)C1(C)CCN1C(C)C (stereo unspecified)	none
